Results: ChEMBL document CHEMBL3244150, “Semisynthetic cephalosporins. Synthesis and structure-activity relationships of analogues with 7-acyl groups derived from 2-(cyanomethylthio)acetic acid or 2-[(2,2,2-trifluoroethyl)thio]acetic acid and their sulfoxides and sulfones” (1977)
Values after ≈ are worked out from the molar mass of the structure shown. Active and inactive are the calls of the source. No cut-off for these calls is given here.

How the values were obtained:
Staphylococcus aureus = assay: Antibacterial activity against penicillin G-resistant Staphylococcus aureus HH 127 after overnight incubation by twofold agar dilution method; type: functional
Summary of the method: (§1)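 MIC (ug/ml) determined by twofold agar dilution on Trypticase soy agar buffered to pH 6.0.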

Escherichia coli [1] = assay: Antibacterial activity against Escherichia coli 12140 after overnight incubation by twofold agar dilution method; type: functional
Summary of the method: (§2)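 Twofold agar dilution on Trypticase soy agar buffered to pH 6.0. MIC recorded in ug/ml.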

Klebsiella pneumoniae = assay: Antibacterial activity against Klebsiella pneumoniae 4200 after overnight incubation by twofold agar dilution method; type: functional; summary of the method: as §2
Salmonella paratyphi = assay: Antibacterial activity against Salmonella paratyphi ATCC 12176 after overnight incubation by twofold agar dilution method; type: functional, Salmonella enterica subsp. enterica serovar Paratyphi A; settings: Salmonella enterica; summary of the method: as §1
Shigella flexneri = assay: Antibacterial activity against Shigella paradysenteriae HH 117 after overnight incubation by twofold agar dilution method; type: functional; summary of the method: as §1
Klebsiella aerogenes = assay: Antibacterial activity against Enterobacter aerogenes ATCC 13048 after overnight incubation by twofold agar dilution method; type: functional; summary of the method: as §2
Enterococcus faecalis = assay: Antibacterial activity against Streptococcus faecalis after overnight incubation by twofold agar dilution method; type: functional; summary of the method: as §2
Pseudomonas aeruginosa = assay: Antibacterial activity against Pseudomonas aeruginosa after overnight incubation by twofold agar dilution method; type: functional, organism-based; summary of the method: as §2
Escherichia coli [2] = assay: Antibacterial activity against Escherichia coli 12140 infected in sc dosed mouse assessed as mouse survival after 3 days; type: functional; settings: Escherichia coli, 12140, sc, 72 h; read-out: PD50
Summary of the method: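 Mice infected ip with approximately 2 X 10 organisms per mouse of E. coli 12140 culture diluted in 5% hog gastric mucin (uniformly lethal). Fourfold dilutions dosed sc in equally divided portions at 1 and 5 h postinfection; five groups of ten mice each. Survivors observed for 3 days. PD50 = total dose (mg/kg) protecting 50% of mice, calculated by Litchfield and Wilcoxon method.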

Compound | MIC (Staphylococcus aureus) [µg/mL] | MIC (Escherichia coli [1]) [µg/mL] | MIC (Klebsiella pneumoniae) [µg/mL] | MIC (Salmonella paratyphi) [µg/mL] | MIC (Shigella flexneri) [µg/mL] | MIC (Klebsiella aerogenes) [µg/mL] | MIC (Enterococcus faecalis) [µg/mL] | Activity (Pseudomonas aeruginosa) | ED50 (Escherichia coli [2]) [mg/kg]
Cc1nnc(SCC2=C(C(=O)[O-])N3C(=O)[C@@H](NC(=O)C[S+]([O-])CC#N)[C@H]3SC2)s1.[Na+] (stereo not given in full) | 0.8 | 3.1 | 1.6 | 0.8 | 0.8 | 6.3 | > 13 | inactive | 22
CC(=O)OCC1=C(C(=O)O)N2C(=O)[C@@H](NC(=O)CC#N)[C@H]2SC1 [CEPHACETRILE] | 0.4 (≈ 1.18 µM) | 6.3 (≈ 18.6 µM) | 3.1 (≈ 9.14 µM) | 3.1 (≈ 9.14 µM) | 3.1 (≈ 9.14 µM) | 6.3 (≈ 18.6 µM) | > 13 | inactive | 25
Cc1nnc(SCC2=C(C(=O)[O-])N3C(=O)[C@@H](NC(=O)CSCC#N)[C@H]3SC2)s1.[Na+] | 0.2 | 1.6 | 1.6 | 1.6 | 1.6 | > 200 | > 13 | inactive | 14
CC(=O)OCC1=C(C(=O)O)N2C(=O)[C@@H](NC(=O)Cc3cccs3)[C@H]2SC1 [CEPHALOTHIN] | 0.2 (≈ 0.504 µM) | 3.1 (≈ 7.82 µM) | 3.1 (≈ 7.82 µM) | 1.6 (≈ 4.04 µM) | 6.3 (≈ 15.9 µM) | 50 (≈ 126 µM) | > 13 | inactive | 50
Cc1nnc(SCC2=C(C(=O)[O-])N3C(=O)[C@@H](NC(=O)CS(=O)(=O)CC(F)(F)F)[C@H]3SC2)s1.[Na+] | 1.6 | 6.3 | 6.3 | 6.3 | 6.3 | 12.5 | > 13 | inactive | 35
CC(=O)OCC1=C(C(=O)[O-])N2C(=O)[C@@H](NC(=O)CS(=O)(=O)CC(F)(F)F)[C@H]2SC1.[Na+] | 3.1 | 25 | 6.3 | 3.1 | 12.5 | 50 | > 13 | inactive | 100
Cn1nnnc1SCC1=C(C(=O)[O-])N2C(=O)[C@@H](NC(=O)C[S+]([O-])CC(F)(F)F)[C@H]2SC1.[Na+] (stereo not given in full) | 1.6 | 0.8 | 0.4 | 1.6 | 0.4 | 6.3 | > 13 | inactive | 1.5
Cn1nnnc1SCC1=C(C(=O)[O-])N2C(=O)[C@@H](NC(=O)C[S+]([O-])CC#N)[C@H]2SC1.[Na+] (stereo not given in full) | 1.6 | 1.6 | 1.6 | 0.8 | 1.6 | 12.5 | > 13 | inactive | 10
Cc1nnc(SCC2=C(C(=O)O)N3C(=O)[C@@H](NC(=O)CS(=O)(=O)CC#N)[C@H]3SC2)s1 | 1.6 (≈ 3.27 µM) | 6.3 (≈ 12.9 µM) | 6.3 (≈ 12.9 µM) | 6.3 (≈ 12.9 µM) | 3.1 (≈ 6.33 µM) | 12.5 (≈ 25.5 µM) | > 13 | inactive | 15
CC(=O)OCC1=C(C(=O)[O-])N2C(=O)[C@@H](NC(=O)C[S+]([O-])CC(F)(F)F)[C@H]2SC1.[Na+] (stereo not given in full) | 0.8 | 6.3 | 3.1 | 1.6 | 3.1 | 6.3 | > 13 | inactive | 25
